In publication PMC9774327 (ACS Omega, 2022):
Where a SMILES comes first, the peptide text is derived from it. Bridges are numbered along the chain shown (N, C = ends). Where no end group is shown, it is not given here. [ ]: non-standard residue; d: D form. S5 = C=CCCC[C@](C)(N)C(=O)O

Tests used:
[1] = target: T1, VDR-mediated transcription in MCF-7 cells expressing the VDR (Homo sapiens, UniProt P11473); test: Dual-luciferase reporter gene assay of VDR-mediated transcription; type: cell-based; conditions: 3 μM peptide, 30 nM calcitriol defined as 100%, 16 h incubation
T1 sequence (P11473 1-427): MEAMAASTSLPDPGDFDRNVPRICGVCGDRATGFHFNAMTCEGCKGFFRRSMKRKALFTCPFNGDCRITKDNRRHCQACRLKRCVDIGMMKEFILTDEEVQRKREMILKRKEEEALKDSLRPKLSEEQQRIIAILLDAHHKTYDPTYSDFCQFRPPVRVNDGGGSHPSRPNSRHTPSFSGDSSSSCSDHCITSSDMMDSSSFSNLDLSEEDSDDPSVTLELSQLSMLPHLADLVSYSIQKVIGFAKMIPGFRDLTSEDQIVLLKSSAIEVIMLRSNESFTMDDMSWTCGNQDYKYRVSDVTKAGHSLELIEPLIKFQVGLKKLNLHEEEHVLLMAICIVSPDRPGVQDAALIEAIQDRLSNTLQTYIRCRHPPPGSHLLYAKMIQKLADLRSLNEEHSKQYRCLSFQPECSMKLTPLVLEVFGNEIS
Outline: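 MCF-7 cells (RPMI-1640, 10% heat-inactivated FBS, 1% penicillin/streptomycin) seeded at 4×10^4 cells/well and cultured 24 h. Cells were co-transfected by lipofection with a VDRE-firefly luciferase reporter and SV40-Renilla luciferase control. After 8 h, test compound was added with 1α,25(OH)₂D₃ (30 nM) for 16 h. Dual-luciferase activity was read in lysates, with 30 nM calcitriol activation set as 100%.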

MCF-7 cells = test: Confocal microscope observation of intracellular localization; type: cell-based; conditions: peptide 1 μM with LysoTracker 70 nM for 2 h, Figure S8
Outline: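 MCF-7 cells grown in RPMI-1640 with 10% heat-inactivated FBS and 1% penicillin/streptomycin, then plated on glass-bottom dishes. They were co-incubated 2 h with peptide and LysoTracker, then stained with Hoechst33342 for 5 min and washed with PBS before confocal imaging.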

HL-60 cells = test: NBT reduction assay of VDR-mediated cell differentiation; type: cell-based; conditions: 1 μM peptide with 30 nM VD3, 48 h, NBT-positive cells counted
Outline: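 HL-60 cells in RPMI-1640 with 10% heat-inactivated FBS were treated 48 h with VD₃ (30 nM) with or without peptide. Cells were then stained with 1 mg/mL NBT plus 320 nM PMA for 30 min at 37 °C. NBT-positive cells were counted microscopically among more than 200 cells and expressed as a percentage. Data are means ± SD of three independent experiments.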

[2] = target: ligand binding domain of rat VDR with a deleted loop region (Ser165–Pro211) (rat) (UniProt P13053); test: fluorescence polarisation
Chain of ligand binding domain of rat VDR with a deleted loop region (Ser165–Pro211) (rat) (P13053 212-423, stated change not applied): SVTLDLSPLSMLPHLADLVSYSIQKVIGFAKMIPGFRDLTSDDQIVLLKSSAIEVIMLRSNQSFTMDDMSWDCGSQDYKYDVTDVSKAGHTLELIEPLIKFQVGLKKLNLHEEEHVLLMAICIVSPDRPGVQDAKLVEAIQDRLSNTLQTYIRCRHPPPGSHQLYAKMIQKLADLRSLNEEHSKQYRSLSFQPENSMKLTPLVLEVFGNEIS

| Compound | % Inhibition at 3 μM of VDR-mediated transcriptional activity [1] [%] | intracellular localization (confocal microscopy) (MCF-7 cells) | inhibition of HL-60 cell differentiation at 1 μM (HL-60 cells) | relative value of IC50 (to SRC2-3) [2] |
| --- | --- | --- | --- | --- |
| CC(C)C[C@H](NC(=O)[C@H](CC(C)C)NC(=O)[C@]1(C)CCCC=CCCC[C@](C)(NC(=O)[C@H](CC(N)=O)NC(=O)[C@H](CCC(=O)O)NC(=O)[C@@H](N)CCCCN)C(=O)N[C@@H](CC(C)C)C(=O)N[C@@H](CC(C)C)C(=O)N[C@@H](CCCNC(=N)N)C(=O)N1)C(=O)N[C@@H](CC(=O)O)C(=O)N[C@@H](CCCCN)C(=O)N[C@@H](CC(=O)O)C(=O)NCC(=O)NCC(=O)NCC(=O)N[C@@H](CCCNC(=N)N)C(=O)N[C@@H](CCCNC(=N)N)C(=O)N[C@@H](CCCNC(=N)N)C(=O)N[C@@H](CCCNC(=N)N)C(=O)N[C@@H](CCCNC(=N)N)C(=O)N[C@@H](CCCNC(=N)N)C(=O)N[C@@H](CCCNC(=N)N)C(=O)N[C@@H](CCCNC(=N)N)C(=O)N[C@@H](CCCNC(=N)N)C(N)=O [Peptide 23] (H-KEN[S5]LLR[S5]LLDKDGGGRRRRRRRRR-NH2; staple 4-8) | 44.3 | localized in the endosome |  |  |
| CC(C)C[C@H](NC(=O)[C@H](C)NC(=O)[C@H](CC(N)=O)NC(=O)[C@H](CCC(=O)O)NC(=O)[C@@H](N)CCCCN)C(=O)N[C@@H](CC(C)C)C(=O)N[C@@H](CCCNC(=N)N)C(=O)N[C@@]1(C)CCCC=CCCC[C@@](C)(C(=O)N[C@@H](CC(=O)O)C(=O)NCC(=O)NCC(=O)NCC(=O)N[C@@H](CCCNC(=N)N)C(=O)N[C@@H](CCCNC(=N)N)C(=O)N[C@@H](CCCNC(=N)N)C(=O)N[C@@H](CCCNC(=N)N)C(=O)N[C@@H](CCCNC(=N)N)C(=O)N[C@@H](CCCNC(=N)N)C(=O)N[C@@H](CCCNC(=N)N)C(=O)N[C@@H](CCCNC(=N)N)C(=O)N[C@@H](CCCNC(=N)N)C(N)=O)NC(=O)[C@H](CC(=O)O)NC(=O)[C@H](CC(C)C)NC(=O)[C@H](CC(C)C)NC1=O [Peptide 24] |  | broadly localized over the entire cell | did not inhibit cell differentiation |  |
| KENALLRYLLDKDGGGRRRRRRRRR-NH2 [Peptide 21] |  |  | did not inhibit cell differentiation |  |
| SRC2-3 peptide |  |  |  | 1 |
